Legend:
DU-145 = assay: Cytotoxicity against human DU145 cells after 48 hrs by SRB assay; format: functional, cell-based; settings: Homo sapiens, DU-145, 48 h; for CC50: read-out: LC50 (the source's name)
Procedure, shortened: (§1)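 Cells grown in RPMI 1640 with 10% FBS and penicillin/streptomycin at 37 °C and 5% CO₂, trypsinized, then seeded at 5 × 10³/well. After 18 h drug-free attachment, samples in DMSO/EtOH/PBS (0.5:0.5:99) were added for 48 h continuous exposure. Cells were fixed with cold TCA (1 h, 4 °C) and stained with SRB (10 min). Tris-solubilized stain read at 490 nm. Triplicate wells, mean ± SD; GI₅₀ derived.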

LNCaP = assay: Cytotoxicity against human LNcaP cells after 48 hrs by SRB assay; format: functional; settings: for CC50: read-out: LC50 (the source's name); procedure, shortened: as §1
[1] = Cytotoxicity against human IGROV cells after 48 hrs by SRB assay; format: functional; settings: for CC50: read-out: LC50 (the source's name); procedure, shortened: as §1
[2] = Cytotoxicity against human IGROV-ET cells after 48 hrs by SRB assay; format: functional; settings: for CC50: read-out: LC50 (the source's name); procedure, shortened: as §1
SK-BR-3 = assay: Cytotoxicity against human SKBR3 cells after 48 hrs by SRB assay; format: functional; settings: SK-BR-3, 48 h; for CC50: read-out: LC50 (the source's name); procedure, shortened: as §1
SK-MEL-28 = assay: Cytotoxicity against human SK-MEL-28 cells after 48 hrs by SRB assay; format: functional, cell-based; settings: Homo sapiens, SK-MEL-28, 48 h; for CC50: read-out: LC50 (the source's name); procedure, shortened: as §1
A549 = assay: Cytotoxicity against human A549 cells after 48 hrs by SRB assay; format: functional, cell-based; settings: Homo sapiens, A549, 48 h; for GI50: read-out: GI50; procedure, shortened: as §1
K562 = assay: Cytotoxicity against human K562 cells after 48 hrs by SRB assay; format: functional; settings: K562, 48 h; for CC50: read-out: LC50 (the source's name); procedure, shortened: as §1
PANC-1 = assay: Cytotoxicity against human PANC1 cells after 48 hrs by SRB assay; format: functional; settings: PANC-1, 48 h; for CC50: read-out: LC50 (the source's name); procedure, shortened: as §1
HT-29 = assay: Cytotoxicity against human HT29 cells after 48 hrs by SRB assay; format: functional, cell-based; settings: Homo sapiens, HT-29, 48 h; for CC50: read-out: LC50 (the source's name); procedure, shortened: as §1
LoVo [3] = assay: Cytotoxicity against human LoVo cells after 48 hrs by SRB assay; format: functional; settings: for CC50: read-out: LC50 (the source's name)
LoVo [4] = assay: Cytotoxicity against human doxorubicin resistant LoVo cells after 48 hrs by SRB assay; format: functional; settings: for CC50: read-out: LC50 (the source's name); procedure, shortened: as §1
HeLa = assay: Cytotoxicity against human HeLa cells after 48 hrs by SRB assay; format: functional; settings: for CC50: read-out: LC50 (the source's name); procedure, shortened: as §1
[5] = Cytotoxicity against human HeLa-APL cells after 48 hrs by SRB assay; format: functional; procedure, shortened: as §1

C/C=C1\NC(=O)[C@H](Cc2ccccc2)NC(=O)[C@@H](C(C)C)NC(=O)[C@@H]([C@H](C)CC)NC(=O)[C@H](NC(=O)[C@H](NC(=O)[C@H](CCCN)NC(=O)[C@H]2CCCN2C(=O)[C@H](NC(=O)[C@@H](NC(=O)[C@H](NC(=O)[C@H](NC(=O)CCCC(C)C)C(C)C)[C@@H](C)O)C(C)C)C(C)C)[C@H](C)CC)[C@H](C)OC(=O)[C@H](C(C)C)NC1=O
CC50 (DU-145): 1460 nM
CC50 (LNCaP): 1490 nM
CC50 [1]: 791 nM
CC50 [2]: 1050 nM
CC50 (SK-BR-3): 1140 nM
CC50 (SK-MEL-28): 1620 nM
LC50 (A549): 1810 nM
GI50 (K562): 1930 nM
TGI (K562): 1930 nM
CC50 (K562): 1930 nM
CC50 (PANC-1): 1770 nM
CC50 (HT-29): 4710 nM
TGI (LoVo [3]): 8.96 µM
CC50 (LoVo [3]): 4.75 µM
CC50 (LoVo [4]): 22.3 µM
CC50 (HeLa): 1920 nM
LC50 (concentration giving 50% net cell kill) [5]: 1800 nM

C/C=C1\NC(=O)[C@H](Cc2ccccc2)NC(=O)[C@@H](C(C)C)NC(=O)[C@@H]([C@H](C)CC)NC(=O)[C@H](NC(=O)[C@H](NC(=O)[C@H](CCCN)NC(=O)[C@H]2CCCN2C(=O)[C@H](NC(=O)[C@@H](NC(=O)[C@@H](NC(=O)[C@H](NC(=O)CCCCCC)C(C)C)[C@@H](C)O)C(C)C)C(C)C)[C@H](C)CC)[C@H](C)OC(=O)[C@H](C(C)C)NC1=O
GI50 (DU-145): 880 nM
GI50 (DU-145; read-out: GI50): 848 nM
CC50 (DU-145): 895 nM
GI50 (LNCaP): 1090 nM
TGI (LNCaP): 863 nM
CC50 (LNCaP): 861 nM
GI50 [1]: 404 nM
GI50 ([1]; read-out: GI50): 354 nM
CC50 [1]: 421 nM
GI50 [2]: 304 nM
GI50 ([2]; read-out: GI50): 289 nM
CC50 [2]: 394 nM
GI50 (SK-BR-3): 36.3 nM
GI50 (SK-BR-3; read-out: GI50): 227 nM
CC50 (SK-BR-3): 363 nM
GI50 (SK-MEL-28): 915 nM
GI50 (SK-MEL-28; read-out: GI50): 808 nM
CC50 (SK-MEL-28): 991 nM
LC50 (A549): 1150 nM
TGI (A549): 1160 nM
GI50 (A549): 1180 nM
GI50 (K562): 2740 nM
TGI (K562): 2970 nM
CC50 (K562): 1990 nM
GI50 (PANC-1): 2360 nM
TGI (PANC-1): 3780 nM
CC50 (PANC-1): 2720 nM
GI50 (HT-29): 499 nM
TGI (HT-29): 583 nM
CC50 (HT-29): 1070 nM
GI50 (LoVo [3]): 320 nM
TGI (LoVo [3]): 0.324 µM
CC50 (LoVo [3]): 0.326 µM
GI50 (LoVo [4]): 0.264 µM
TGI (LoVo [4]): 0.244 µM
CC50 (LoVo [4]): 0.175 µM
GI50 (HeLa): 965 nM
TGI (HeLa): 882 nM
CC50 (HeLa): 806 nM
GI50 [5]: 781 nM
LC50 (concentration giving 50% net cell kill) [5]: 864 nM
TGI [5]: 822 nM

C/C=C1\NC(=O)[C@H](Cc2ccccc2)NC(=O)[C@@H](C(C)C)NC(=O)[C@@H]([C@H](C)CC)NC(=O)[C@H](NC(=O)[C@H](NC(=O)[C@H](CCCN)NC(=O)[C@H]2CCCN2C(=O)[C@H](NC(=O)[C@H](CCCN)NC(=O)[C@@H](NC(=O)[C@H](NC(=O)CCCC(C)C)C(C)C)[C@@H](C)O)C(C)C)[C@H](C)CC)[C@H](C)OC(=O)[C@H](C(C)C)NC1=O
TGI (DU-145): 1330 nM
GI50 (DU-145; read-out: GI50): 1230 nM
CC50 (DU-145): 1440 nM
GI50 (LNCaP): 1760 nM
TGI (LNCaP): 2730 nM
CC50 (LNCaP): 1390 nM
CC50 [1]: 758 nM
TGI [2]: 1340 nM
GI50 ([2]; read-out: GI50): 1350 nM
CC50 [2]: 638 nM
TGI (SK-BR-3): 5.24 µM
GI50 (SK-BR-3; read-out: GI50): 4460 nM
CC50 (SK-BR-3): 1050 nM
TGI (SK-MEL-28): 1410 nM
GI50 (SK-MEL-28; read-out: GI50): 1520 nM
CC50 (SK-MEL-28): 1290 nM
LC50 (A549): 1810 nM
TGI (A549): 3670 nM
GI50 (A549): 2920 nM
GI50 (K562): 218 nM
TGI (K562): 950 nM
CC50 (K562): 1910 nM
GI50 (PANC-1): 1730 nM
TGI (PANC-1): 2080 nM
CC50 (PANC-1): 2290 nM
GI50 (HT-29): 4610 nM
TGI (HT-29): 4910 nM
CC50 (HT-29): 2350 nM
GI50 (LoVo [3]): 3610 nM
TGI (LoVo [3]): 4.54 µM
CC50 (LoVo [3]): 3.9 µM
GI50 (LoVo [4]): 7.59 µM
TGI (LoVo [4]): 7.66 µM
CC50 (LoVo [4]): 3.71 µM
GI50 (HeLa): 1280 nM
TGI (HeLa): 1070 nM
CC50 (HeLa): 898 nM
GI50 [5]: 1110 nM
LC50 (concentration giving 50% net cell kill) [5]: 1270 nM
TGI [5]: 1190 nM

From ChEMBL document CHEMBL1156597, “Structure-activity relationship of kahalalide F synthetic analogues” (J Med Chem, 2008)
